Measurements published in PubChem BioAssay AID624315 (Broad Institute, 2012).
Values joined by “and” are separate entries in the source; they are usually repeats but may differ in a detail not shown here. Equal values may be shown once. Active and inactive are the calls of the source.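 Rule for the calls: active = compounds lowering cell ATP signal whose fitted IC50 is at or below twice the top valid tested dose; inconclusive = flat fit with 30 to 70% inhibition, or poor fit; inactive = the rest.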

System: not listed separately
Assay: SK-MEL-5 parental cell viability reduction, dose response, orthogonal assay for MITF inhibitor project, CellTiter-Glo luminescence, dry powder samples, set 3 (AID 624315)
Settings: SK-MEL-5 melanoma viability, CellTiter-Glo ATP, 24 h; at 35 µM (top of the series)
Method in brief: (§1)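 Material: SK-MEL-5 human melanoma cells, parental non-reporter line | Doses: Multi-dose compound pinning | Medium: Phenol red-free medium | Measure: Cell viability inferred from cellular ATP level | Schedule: 24 h treatment at 37 °C, 5 min RT before reading | Technique: CellTiter-Glo luminescence measuring cellular ATP content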

Compound | activity change, negative = inhibition
C=CCNC1=C(NCC=C)C(=O)c2ccccc2C1=O | -5.12% (inactive)

System: SK-MEL-5 melanoma viability, CellTiter-Glo ATP, 24 h
Assay: as above
Settings: not given
Method in brief: as §1

Compound | IC50
O=C(NC1=C(c2ccc(Oc3ccccc3)cc2)C(=O)c2ccccc2C1=O)c1ccccc1 | > 70 µM (inactive)
O=C1C(NS(=O)(=O)c2ccc(Br)cc2)=C(c2ccc(OC(F)(F)F)cc2)C(=O)c2ccccc21 | > 70 µM (inactive)
O=C(NC1=C(N2CCSCC2)C(=O)c2ccccc2C1=O)c1ccccc1 | 29.9 µM
COc1cccc(-c2cc(C(=O)NC3=C(Cl)C(=O)c4ccccc4C3=O)ccc2OC)c1 | 34 µM
CN1CCN(C2=C(NS(=O)(=O)c3ccc(Br)cc3)C(=O)c3ccccc3C2=O)CC1 | > 70 µM (inactive)
CCN1CCN(C2=C(NC(=O)c3ccccc3)C(=O)c3ccccc3C2=O)CC1 | 8.63 µM
O=C1C(NS(=O)(=O)c2ccc(Br)cc2)=C(c2ccccc2)C(=O)c2ccccc21 | > 70 µM (inactive)
C=CCNC1=C(NCCCN(CC)CC)C(=O)c2ccccc2C1=O | 15.6 µM
CN1CCN(C2=C(NS(=O)(=O)c3cccs3)C(=O)c3ccccc3C2=O)CC1 | > 70 µM (inactive)
CCN1CCN(C2=C(N(C)C(C)=O)C(=O)c3ccccc3C2=O)CC1 | 6.41 µM
COC1=C(NS(=O)(=O)c2ccccc2)C(=O)c2ccccc2C1=O | 21.7 µM
COc1ccc(C2=C(NC(=O)c3ccccc3Cl)C(=O)c3ccccc3C2=O)cc1 | 17.6 µM
C[C@@H](NC1=C(Nc2ccccc2)C(=O)c2ccccc2C1=O)c1ccccc1 | > 70 µM (inactive)
C=CCNC1=C(N2CCCCC2)C(=O)c2ccccc2C1=O | 5.3 µM
COc1ccc(C(=O)NC2=C(c3ccc(OC(F)(F)F)cc3)C(=O)c3ccccc3C2=O)cc1 | > 70 µM (inactive)
O=C1C(Nc2ccccc2)=C(N2CCCCC2)C(=O)c2ccccc21 | 18.1 µM
COc1ccc(C2=C(NC(=O)c3ccc4ccccc4c3)C(=O)c3ccccc3C2=O)cc1 | > 70 µM (inactive)
C=CCNC1=C(N2CCN(CC)CC2)C(=O)c2ccccc2C1=O | 17.9 µM
O=C(NC1=C(c2ccccc2)C(=O)c2ccccc2C1=O)c1ccc(Br)cc1 | > 70 µM (inactive)
COc1cccc(C2=C(NC(=O)c3ccccc3)C(=O)c3ccccc3C2=O)c1 | 22.5 µM
CC1CCN(CC(CS(=O)(=O)c2ccc([N+](=O)[O-])cc2)N2CCC(C)CC2)CC1 (stereo not drawn) | > 70 µM (inactive)
CN1CCN(C2=C(NS(=O)(=O)c3ccc(Br)s3)C(=O)c3ccccc3C2=O)CC1 | 30 µM
CC(=O)NC1=C(c2cccc(Cl)c2)C(=O)c2ccccc2C1=O | 14 µM
C=CCNC1=C(Cl)C(=O)c2ccccc2C1=O | 9.72 µM and 12.1 µM

Compound | IC50
O=C1C(NS(=O)(=O)c2cccs2)=C(N2CCCCC2)C(=O)c2ccccc21 | > 70 µM (inactive)
C=C1C(=O)OC2C1CC/C(C)=C\CCC1(C)OC21 (stereo not drawn) | > 47 µM (inactive)
CC(=O)NC1=C(c2ccc(Cl)cc2)C(=O)c2ccccc2C1=O | 13.4 µM
CC(=O)NC1=C(c2ccc3c(c2)oc2ccccc23)C(=O)c2ccccc2C1=O | 25.3 µM
C=CCNC1=C(NS(=O)(=O)c2ccc(Br)cc2)C(=O)c2ccccc2C1=O | 29.9 µM
NC1=C(NC(=O)c2ccccc2)C(=O)c2ccccc2C1=O | 19.8 µM
O=C(NC1=C(N2CCN(c3ccccc3)CC2)C(=O)c2ccccc2C1=O)c1ccccc1 | > 70 µM (inactive)
C=CCNC1=C(NCCN(CC)CC)C(=O)c2ccccc2C1=O | 14 µM
O=C(NC1=C(c2ccc(OC(F)(F)F)cc2)C(=O)c2ccccc2C1=O)c1ccc(Br)cc1 | > 70 µM (inactive)
CN1CCN(C2=C(NC(=O)c3ccc(Br)cc3)C(=O)c3ccccc3C2=O)CC1 | 6.69 µM
CN1CCN(C2=C(NC(=O)c3ccccc3)C(=O)c3ccccc3C2=O)CC1 | 9.27 µM
C=CCNC1=C(N2CCSCC2)C(=O)c2ccccc2C1=O | 10.9 µM
CC(=O)N(C)C1=C(N2CCOCC2)C(=O)c2ccccc2C1=O | 10.1 µM
COc1ccc(S(=O)(=O)N(C(C)=O)c2ccc(OC(C)=O)c3ccccc23)cc1[N+](=O)[O-] | 31.6 µM
CN1CCN(C2=C(NS(=O)(=O)c3ccccc3)C(=O)c3ccccc3C2=O)CC1 | 18.2 µM
CCN1CCN(C2=C(NC(=O)c3ccc(Br)cc3)C(=O)c3ccccc3C2=O)CC1 | 8.82 µM
COc1ccc(C2=C(NC(=O)c3ccc(OC)cc3-c3cccc(OC)c3)C(=O)c3ccccc3C2=O)cc1 | > 70 µM (inactive)
Cc1ccc(C(=O)NC2=C(c3ccccc3)C(=O)c3ccccc3C2=O)o1 | 23.6 µM
CC(=O)NC1=C(c2ccccc2)C(=O)c2ccccc2C1=O | 18.3 µM
O=C1C(Nc2ccccc2)=C(N2CCN(c3ccccc3)CC2)C(=O)c2ccccc21 | > 70 µM (inactive)
COc1ccc(C2=C(NC(C)=O)C(=O)c3ccccc3C2=O)cc1 | 13.9 µM
O=C(NC1=C(c2ccccc2)C(=O)c2ccccc2C1=O)c1ccccc1 | 26.1 µM
O=C1C=C(Nc2ccccc2)C(=O)c2ccccc21 | 5.05 µM
C=CCNC1=C(N2CCN(C)CC2)C(=O)c2ccccc2C1=O | 25.3 µM

Compound | IC50
CCN1c2ccccc2NC2N=C(OC)C(c3ccccc3)C21 (stereo not drawn) | 23.9 µM
CCN(CC)CCCNC1=C(Nc2ccccc2)C(=O)c2ccccc2C1=O | 34 µM
O=C1C(Nc2ccccc2)=C(NS(=O)(=O)c2ccccc2[N+](=O)[O-])C(=O)c2ccccc21 | > 70 µM (inactive)
CC(=O)N(C)C1=C(N2CCCCC2)C(=O)c2ccccc2C1=O | 4.42 µM
COc1ccc(C2=C(NC(=O)c3cccc(OC)c3)C(=O)c3ccccc3C2=O)cc1 | 29 µM
CN1CCN(C2=C(Nc3ccccc3)C(=O)c3ccccc3C2=O)CC1 | 23.4 µM
C=CCNC1=C(N(C)C(C)=O)C(=O)c2ccccc2C1=O | 0.79 µM
O=C1C(NS(=O)(=O)c2ccc(Br)cc2)=C(N2CCOCC2)C(=O)c2ccccc21 | 35.4 µM
O=C1C(NS(=O)(=O)c2ccc(Br)s2)=C(N2CCSCC2)C(=O)c2ccccc21 | > 70 µM (inactive)
O=C(NC1=C(c2ccccc2)C(=O)c2ccccc2C1=O)c1ccco1 | 25.7 µM
CCN1CCN(C2=C(Nc3ccccc3)C(=O)c3ccccc3C2=O)CC1 | 28.1 µM
O=C(NC1=C(N2CCOCC2)C(=O)c2ccccc2C1=O)c1ccccc1 | 20.1 µM
C=CCNC1=C(N2CCOCC2)C(=O)c2ccccc2C1=O | 11 µM
COc1ccc(C2=C(NC(=O)c3ccccc3OC)C(=O)c3ccccc3C2=O)cc1 | > 70 µM (inactive)
COc1ccc(C(=O)NC2=C(c3ccc(OC)cc3)C(=O)c3ccccc3C2=O)cc1 | 15.6 µM
NC1=CC(=O)c2ccccc2C1=O | 12.4 µM
O=C(NC1=C(Cl)C(=O)c2ccccc2C1=O)c1ccccc1 | 9.1 µM
CCN(CC)CCCNC1=C(N(C)C(C)=O)C(=O)c2ccccc2C1=O | 5.52 µM
COc1ccc(C2=C(NC(=O)c3cccc(Cl)c3)C(=O)c3ccccc3C2=O)cc1 | 27.7 µM
Cc1nc2ccccc2n1/N=C/c1ccc([N+](=O)[O-])s1 | 20.1 µM
CC(=O)N(C)C1=C(N2CCN(C)CC2)C(=O)c2ccccc2C1=O | 4.63 µM
O=C1C(Nc2ccccc2)=C(N2CCOCC2)C(=O)c2ccccc21 | 27 µM
COc1ccc(C2=C(NC(=O)c3ccc(Cl)cc3)C(=O)c3ccccc3C2=O)cc1 | 34.6 µM
O=C(NC1=C(N2CCOCC2)C(=O)c2ccccc2C1=O)c1ccc(Br)cc1 | 32 µM
